Assay results reported in PMC10950693 (International Journal for Parasitology: Drugs and Drug …, 2024).

Experiment: Cytotoxicity against murine macrophages, alamarBlue, 24 h
Type: cell-based
Conditions: mouse, J774A.1 murine macrophages
Method in brief: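 J774A.1 macrophages were kept in DMEM with 10% FBS at 37 °C, 5% CO2. Cells were seeded at 10^4/well and allowed 3–4 h to adhere. Serial dilutions were added with 10% alamarBlue for 24 h at 37 °C, 5% CO2, then fluorescence was read. CC50 was derived by four-parameter variable-slope nonlinear regression.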

Structure (SMILES)	CC50 at 24 h [µM]
O=C(Cn1ccnc1[N+](=O)[O-])NCc1ccccc1 [B, benznidazole]	399.9 ± 1.4
CCCCCCCCCCCCCCCCOP(=O)([O-])OCC[N+](C)(C)C [M, miltefosine]	72.2 ± 8.85
